The values that follow come from ChEMBL document CHEMBL1129296, “Cardioselective antiischemic ATP-sensitive potassium channel openers. 4. Structure-activity studies on benzopyranylcyanoguanidines: replacement of the benzopyran portion” (J Med Chem, 1996).

Assay type in all cases: functional
The nature of test [1]: Ratio between Antiischemic potency to Vasorelaxant potency. The procedure, abridged:
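Cardioselectivity was taken as the ratio of two values. The first is the EC25 for a 25% increase in time to contracture, in globally ischemic isolated perfused rat hearts. The second is the IC50 for relaxation of methoxamine-contracted rat aorta.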

For test [2], the species on record is Rattus norvegicus. Description: Antiischemic potency was determined for increase in time to contracture by 25% in globally ischemic rat hearts. An outline of the steps:
(§1)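 Isolated rat hearts were perfused, then subjected to total global ischemia. Contracture onset was taken as the time for end diastolic pressure to rise 5 mmHg above baseline. EC25 is the concentration that raises time to contracture by 25%.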

For test [3], the species on record is Rattus norvegicus. Description: Antiischemic potency was determined at 10 uM for increase in time to contracture by 25% in globally ischemic rat hearts.
The species entered for test [4] is Rattus norvegicus. Put plainly: Vasorelaxant potency was determined for inhibition of methoxamine contracted rat aorta. An outline of the steps:
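Vasorelaxation was measured in rat aorta precontracted with methoxamine. IC50 is the concentration giving relaxation of the contraction.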

Test [5] is filed under the species Rattus norvegicus. Put plainly: Antiischemic potency for increase in time to contracture by 25% in globally ischemic rat hearts. An outline of the steps: as §1

The EC25 is the concentration at which the effect reaches the 25% level. The IC50 is the midpoint of a concentration-inhibition curve. Read a high IC50 as weaker potency. In the case of `CC(C)(C)c1ccc(C#N)cc1NC(=O)Nc1cccnc1`, in test [1], the Ratio came to 1.2. The 25% effect level in the test listed under Rattus norvegicus [2] (EC25) was put at 29.7 µM. Also, the “Increase in time to contracture” value in the test listed under Rattus norvegicus [3] amounted to 25%. Further, in the test filed under Rattus norvegicus [4], it took 25.7 µM to reach half-maximal inhibition (IC50).
For `CC(C)(C)c1ccc(C#N)cc1NC(=O)Nc1cnccn1`, in test [1], the Ratio is 0.77. This compound yielded an EC25 in the test filed under Rattus norvegicus [2] of 11.9 µM. Besides, in the test listed under Rattus norvegicus [4], the IC50 turned out to be 15.3 µM.
As for `CC(C)(C)c1ccc(C#N)cc1NC(=O)Nc1ccc(Cl)nc1`, in test [1], the Ratio came out at 12. Also, the EC25 in the test listed under Rattus norvegicus [2] came to 19.2 µM. In the test listed under Rattus norvegicus [4], half-maximal inhibition (IC50) was put at 1.6 µM.
The like results for `CC1(C)CN(C(=O)Nc2cccnc2)c2cc(C#N)ccc21` were, in that order, 18.8, 28.3 µM and 1.5 µM.
Consider `CC(C)(C)c1ccc(C#N)cc1NC(=O)Nc1ccccn1`, for which, in the test listed under Rattus norvegicus [3], the “Increase in time to contracture” value was determined as 25%. Besides, the 50% inhibitory concentration (IC50) in the test filed under Rattus norvegicus [4] amounted to 25.7 µM.
Consider `CC(C)(C)c1ccc(C#N)cc1NC(=O)Nc1ccccc1`, for which, in test [1], the Ratio is 19.9. This compound also had an EC25 in the test listed under Rattus norvegicus [2] of 33.8 µM. This compound also returned a 50% inhibitory concentration (IC50) in the test filed under Rattus norvegicus [4] of 1.7 µM.
Compound `N#Cc1ccc(Oc2ccccc2)c(NC(=O)Nc2cccnc2)c1` came in with an EC25 in the test listed under Rattus norvegicus [2] of 2 µM. This compound also gave a 50% inhibitory concentration (IC50) in the test filed under Rattus norvegicus [4] of 1 µM.
`CC(C)(C)c1ccc(C#N)cc1NC(=O)Nc1cncnc1`: the “Increase in time to contracture” value in the test filed under Rattus norvegicus [3] is listed as 2%. It took 12.4 µM to reach half-maximal inhibition in the test listed under Rattus norvegicus [4] (IC50).
For `CC1(C)Oc2ccc(C#N)cc2[C@@H](/N=C(\NC#N)Nc2ccccc2)[C@@H]1O`, the Ratio in test [1] worked out at 7.9. The compound further returned an EC25 in the test listed under Rattus norvegicus [2] of 11 µM. Half-maximal inhibition in the test listed under Rattus norvegicus [4] (IC50) required 1.4 µM.
The like results for `CC1(C)CC(NC(=O)Nc2ccccc2)c2cc(C#N)ccc21` (centres undefined) were, in that order, 7.2, 9.4 µM and 1.3 µM.
On to `CC(C)(C)c1ccc(C#N)cc1/N=C(/NC#N)Nc1cccnc1`, for which, in the test listed under Rattus norvegicus [3], the “Increase in time to contracture” value worked out at 16%. The half-inhibitory concentration (IC50) in the test filed under Rattus norvegicus [4] is 1.2 µM.
Take `N#Cc1ccc(-c2ccccc2)c(NC(=O)Nc2cccnc2)c1`: in the test listed under Rattus norvegicus [2], the EC25 came to 12 µM. The 50% inhibitory concentration (IC50) in the test listed under Rattus norvegicus [4] was found to be 22.8 µM.
Take `CC1(C)CCN(C(=O)Nc2ccccc2)c2cc(C#N)ccc21`: the Ratio in test [1] stood at 3.9. In the test listed under Rattus norvegicus [2], this compound came in with an EC25 of 26 µM. In addition, in the test listed under Rattus norvegicus [4], the half-inhibitory concentration (IC50) was determined as 6.7 µM.
The Inhibition is the share of the control response that was lost under treatment. For `Cc1ccc(S(=O)(=O)Nc2ccc(C#N)cc2NC(=O)Nc2cccnc2)cc1`, the Inhibition in the test listed under Rattus norvegicus [5] is 0%. The compound further yielded a half-inhibitory concentration (IC50) in the test listed under Rattus norvegicus [4] above 100 µM.
`CC(C)(C)c1ccc(C#N)cc1NC(=O)Nc1ccncc1`: in the test listed under Rattus norvegicus [3], the “Increase in time to contracture” value came out at 14%. This compound also had an IC50 in the test listed under Rattus norvegicus [4] of 7.8 µM.
